Results as given in ChEMBL document CHEMBL2176974, “A bactericidal guanidinomethyl biaryl that alters the dynamics of bacterial FtsZ polymerization” (J Med Chem, 2012).
Substitutions are numbered along the chain they refer to. Values after ≈ are worked out from the molar mass of the structure shown. Active and inactive are the calls of the source. The rule behind the calls is not given here.

How the values were obtained:
[1] = test system: Enterococcus faecalis; assay: Stimulation of Enterococcus faecalis FtsZ self-polymerization by microtiter plate-based light scattering assay
[2] = test system: Staphylococcus aureus; assay: Bactericidal activity against methicillin-sensitive Staphylococcus aureus 8325-4 at 8 times MIC measured within 6 hrs post dose for 24 hrs assessed as log reduction in bacterial CFU by time kill study; type: functional
Method in brief: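 Exponentially growing S. aureus 8325-4 was diluted in CAMH broth to 10⁵–10⁶ CFU/mL. […] Samples taken at 2, 4 and 6 h were pelleted or diluted, then plated on TSA. Colonies were counted after 24 h at 37 °C. Points are the mean of two independent measurements.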

[3] = test system: Klebsiella pneumoniae; assay: Antimicrobial activity against Klebsiella pneumoniae ATCC 13883 incubated for 24 hrs by broth microdilution method; type: functional; details: ATCC 13883, 24 h
Method in brief: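 CLSI broth microdilution. Log-phase bacteria at 10⁵ CFU/mL were added to 2-fold serial dilutions (64 to 0.016 μg/mL) in cation-adjusted Mueller-Hinton broth. Plates were incubated aerobically for 24 h at 37 °C and growth was read as OD600. MIC is the lowest concentration giving 90% growth inhibition.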

[4] = test system: Staphylococcus aureus; assay: Antimicrobial effect against 3x10^9 CFU/ml methicillin-sensitive Staphylococcus aureus 8325-4 at 4 to 32 times MIC assessed as incidence of colonies growth measured after 24 incubation by large inoculation approach based drug resistance detection method; type: functional, organism-based
Method in brief: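 Inoculum count checked on nonselective plates. Incubated at 37 °C and examined after 24 h and daily thereafter. Mutation frequency = colonies on selective plates / total bacteria plated.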

[5] = test system: T1, Cell division protein FtsZ (Staphylococcus aureus), P0A031 [E185A]; assay: Binding affinity to Staphylococcus aureus FtsZ E185A mutant self-polymerization at 20 ug/mL by microtiter plate-based light scattering assay
T1 sequence (whole entry): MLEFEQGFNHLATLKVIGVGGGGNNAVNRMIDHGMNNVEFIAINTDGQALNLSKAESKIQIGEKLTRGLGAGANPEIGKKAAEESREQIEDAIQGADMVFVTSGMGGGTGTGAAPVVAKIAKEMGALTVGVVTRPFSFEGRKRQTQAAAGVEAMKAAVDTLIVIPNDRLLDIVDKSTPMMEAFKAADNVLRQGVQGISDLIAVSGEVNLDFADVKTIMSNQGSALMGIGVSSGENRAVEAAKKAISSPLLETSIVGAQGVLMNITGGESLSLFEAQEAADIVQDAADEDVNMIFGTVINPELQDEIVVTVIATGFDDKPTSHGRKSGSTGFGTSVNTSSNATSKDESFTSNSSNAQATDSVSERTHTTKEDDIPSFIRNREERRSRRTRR

[6] = target: T2, Cell division protein FtsZ (Staphylococcus aureus) (UniProt P0A031); assay: Stimulation of Staphylococcus aureus FtsZ self-polymerization by microtiter plate-based light scattering assay
T2 sequence (whole entry): T1 sequence (whole entry) with A185E

[7] = test system: T3, Cell division protein FtsZ (Staphylococcus aureus), P0A031 [I228R]; assay: Binding affinity to Staphylococcus aureus FtsZ I228R mutant self-polymerization at 20 ug/mL by microtiter plate-based light scattering assay
T3 sequence (whole entry): T1 sequence (whole entry) with A185E, I228R

[8] = Selectivity index, ratio of Kd for Enterococcus faecalis FtsZ to Kd for Staphylococcus aureus FtsZ
Method in brief: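 Buffer was 50 mM Tris·HCl pH 7.4, 50 mM KCl, 2 mM magnesium acetate. Kd came from nonlinear least-squares fits, and the index is the ratio of the two Kd values.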

[9] = target: T4, Cell division protein FtsZ (Staphylococcus aureus, UniProt P0A031); assay: Binding affinity to Staphylococcus aureus FtsZ expressed in Escherichia coli BL21 (DE3) at 25 degC by fluorescence anisotropy assay; details: read-out: Kd
T4 sequence (P0A031 whole entry): T1 sequence (whole entry) with A185E
Method in brief: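 Intrinsic compound fluorescence anisotropy. Compound at 5 μM was titrated with 0–25 μM FtsZ in 50 mM Tris·HCl pH 7.4, 50 mM KCl, 2 mM magnesium acetate. Samples were incubated 5 min at 25 °C, excited at 245 nm with emission at 318 nm, and G-corrected. Runs were in triplicate and averaged. Kd was obtained by nonlinear least-squares fit. SaFtsZ was expressed in E. coli BL21(DE3) and purified by ammonium sulfate, MonoQ and Superdex-200.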

[10] = test system: T5, Cell division protein FtsZ (Staphylococcus aureus), P0A031 [G196A]; assay: Binding affinity to Staphylococcus aureus FtsZ G196A mutant self-polymerization at 10 ug/mL by microtiter plate-based light scattering assay
T5 sequence (whole entry): T1 sequence (whole entry) with A185E, G196A

Question: For `CC(C)(C)c1ccc(-c2cccc(CNC(=N)N)c2)cc1`, which Activity [1] is on record?
Answer: Its Activity is “Dose-dependent effect”.

Question: What about the FC [2] of the same compound?
Answer: The FC was 4.

Question: And the MIC [3]?
Answer: The MIC was 32 µg/mL (≈ 114 µM).

Question: And the Activity [4]?
Answer: Its Activity is “Active”.

Question: And the Activity [5]?
Answer: Its Activity is “inactive”.

Question: And the Activity [6]?
Answer: The Activity was “Dose-dependent effect”.

Question: What about the Activity [7] of the same compound?
Answer: Its Activity is “Active”.

Question: And the Ratio [8]?
Answer: Its Ratio is 6.

Question: And the Kd [9]?
Answer: The Kd was 3.5 µM.

Question: What about the Activity [10] of the same compound?
Answer: The Activity was “Active”.
